Assay results published in ChEMBL document CHEMBL5576114, “Inhibition of DXR in the MEP pathway with lipophilic N-alkoxyaryl FR900098 analogs” (RSC Med Chem, 2024).
Values after ≈ are worked out from the molar mass of the structure shown. Active and inactive are the calls of the source. The calls are words filed in the database; no cut-off is given here.

Assays:
[1] = test system: Plasmodium falciparum; experiment: Antiplasmodial activity against Plasmodium falciparum 3D7 assessed as reduction in parasite growth by measuring DNA content after 3 days by PicoGreen staining based FLUOstar omega microplate reader analysis; format: functional, organism-based; settings: 3D7, 72 h
Method in brief: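 Asynchronous cultures in 2% hematocrit, RPMI-1640 complete medium with 0.5% Albumax, under 5% O2/5% CO2/90% N2 at 37 °C. Diluted to 0.5% parasitemia, inhibitors 1.2 nM to 492.4 µM added at start. Growth read after 3 days as DNA content by PicoGreen fluorescence (485/528 nm). IC50 from 4-parameter nonlinear regression; technical duplicate, biological triplicate.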

[2] = test system: Mycobacterium tuberculosis; experiment: Antibacterial activity against Mycobacterium tuberculosis H37Rv assessed as reduction in bacterial growth incubated for 2 weeks by macroscopic plate reader analysis; format: functional; settings: 336 h
Method in brief: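 H37Rv grown in 7H9 broth with 0.08% NaCl, 0.4% glucose, 0.05% casitone and 0.05% tyloxapol, then diluted 1:500. Compounds were made as 20 mg/mL DMSO stocks and run as eleven 2-fold serial dilutions. Plates were held 2 weeks at 37 °C and MIC99 was read macroscopically. Three independent measurements.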

[3] = target: T1, 1-deoxy-D-xylulose 5-phosphate reductoisomerase, apicoplastic (Plasmodium falciparum (isolate 3D7), UniProt Q8IKG4); experiment: Inhibition of Plasmodium falciparum DXR expressed in Escherichia coli BL21 CodonPlus (DE3)-RIL cells using DOXP as substrate in presence of NADPH by UV-visible spectrophotometry
T1 sequence (Q8IKG4 whole entry): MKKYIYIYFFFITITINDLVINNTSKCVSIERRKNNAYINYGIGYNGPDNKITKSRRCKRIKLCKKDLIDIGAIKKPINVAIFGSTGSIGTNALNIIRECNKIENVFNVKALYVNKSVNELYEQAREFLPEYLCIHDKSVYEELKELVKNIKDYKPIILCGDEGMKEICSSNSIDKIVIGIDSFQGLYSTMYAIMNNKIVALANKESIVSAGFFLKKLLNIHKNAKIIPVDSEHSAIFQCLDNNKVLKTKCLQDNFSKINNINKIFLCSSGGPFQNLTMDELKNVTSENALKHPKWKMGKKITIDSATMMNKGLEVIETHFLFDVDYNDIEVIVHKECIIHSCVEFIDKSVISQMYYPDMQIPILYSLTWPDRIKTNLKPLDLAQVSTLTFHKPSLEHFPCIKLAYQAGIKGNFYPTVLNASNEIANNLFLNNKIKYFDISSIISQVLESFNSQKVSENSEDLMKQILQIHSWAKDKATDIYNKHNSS

[4] = target: T2, 1-deoxy-D-xylulose 5-phosphate reductoisomerase (Mycobacterium tuberculosis) (UniProt P9WNS1); experiment: Inhibition of Mycobacterium tuberculosis DXR expressed in Escherichia coli BL21 CodonPlus (DE3)-RIL cells assessed as remaining activity using DOXP as substrate at 100 uM in presence of NADPH by UV-visible spectrophotometry relative to control
T2 sequence (whole entry): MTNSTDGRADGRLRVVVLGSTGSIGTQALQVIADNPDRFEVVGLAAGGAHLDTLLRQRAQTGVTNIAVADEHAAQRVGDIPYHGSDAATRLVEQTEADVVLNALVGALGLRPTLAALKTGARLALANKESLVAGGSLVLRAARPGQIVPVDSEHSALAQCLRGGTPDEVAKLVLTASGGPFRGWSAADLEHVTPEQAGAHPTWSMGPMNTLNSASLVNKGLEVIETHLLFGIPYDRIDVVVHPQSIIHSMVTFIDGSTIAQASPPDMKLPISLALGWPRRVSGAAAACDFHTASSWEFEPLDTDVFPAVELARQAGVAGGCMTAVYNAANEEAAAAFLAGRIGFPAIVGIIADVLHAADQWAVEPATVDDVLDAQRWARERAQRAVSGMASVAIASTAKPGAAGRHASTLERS
Method in brief: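 Recombinant MtbDXR (pET101/D-TOPO in E. coli BL21 CodonPlus (DE3)-RIL, IMAC-purified) at 0.89 µM in 100 mM MES pH 6.5, 25 mM MgCl2, 150 µM NADPH, 47 µM DOXP, 37 °C. Inhibitor was tested at a single 100 µM. NADPH oxidation was followed at 340 nm, and percent remaining activity was reported. Technical duplicates.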

[5] = target: T3, 1-deoxy-D-xylulose 5-phosphate reductoisomerase, apicoplastic (Plasmodium falciparum (isolate 3D7)) (UniProt Q8IKG4); experiment: Inhibition of Plasmodium falciparum DXR expressed in Escherichia coli BL21 CodonPlus (DE3)-RIL cells using DOXP as substrate at 100 uM in presence of NADPH by UV-visible spectrophotometry relative to control
T3 sequence (whole entry): T1 sequence (Q8IKG4 whole entry)
Method in brief: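 PfDXR single-point test at 100 µM inhibitor. Conditions: 0.86 µM IMAC-purified enzyme, 100 mM Tris pH 7.8, 25 mM MgCl2, 150 µM NADPH, 37 °C. Reaction was started with 144 µM DOXP, and NADPH oxidation was monitored at 340 nm. Percent remaining activity was reported; technical duplicates.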

[6] = test system: Plasmodium falciparum; experiment: Antiplasmodial activity against Plasmodium falciparum E1-C12 harboring with had1 mutation assessed as reduction in parasite growth by measuring DNA content after 3 days by PicoGreen staining based FLUOstar omega microplate reader analysis; format: functional, organism-based; settings: time 3.0 day
Method in brief: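 E1-C12 (had1) parasites, asynchronous, at 2% hematocrit in RPMI-1640/0.5% Albumax with hypoxanthine, under 5% O2/5% CO2/90% N2 at 37 °C. Started at 0.5% parasitemia and dosed at 1.2 nM–492.4 µM. After 3 days, DNA was stained with PicoGreen (ex 485/em 528). IC50 came from a 4-parameter fit; technical duplicates, biological triplicates.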

[7] = test system: Plasmodium falciparum; experiment: Antiplasmodial activity against Plasmodium falciparum E1-C12 harboring with had1 mutation assessed as reduction in parasite growth by measuring DNA content after 3 days in presence of IPP by PicoGreen staining based FLUOstar omega microplate reader analysis; format: functional, organism-based; settings: time 3.0 day
Method in brief: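 IPP rescue in had1 E1-C12 parasites: 125 µM IPP was present for the whole assay. Cultures at 2% hematocrit in Albumax-supplemented RPMI, 5% O2/5% CO2, 37 °C, started at 0.5% parasitemia. Inhibitors were dosed at 1.2 nM–492.4 µM, and growth was read after 3 days by PicoGreen fluorescence. 4-parameter fit; duplicate wells, biological triplicates.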

[8] = Cytotoxicity against human HepG2 cells assessed as reduction in cell viability after 24 hrs by Cell Titer Glo assay; format: toxicity, cell-based
Method in brief: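 HepG2 cells in DMEM with 4 mM L-glutamine and 4.5 g/L glucose, trypsinized and plated from a 4×10^5 cells/mL suspension. Compounds were tested as two-fold dilutions from 100 to 0.1 µg/mL, with a DMSO-only control, in duplicate. After 24 h at 37 °C, 5% CO2, CellTiter-Glo luminescence was read after 20 min in the dark.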

Compound	IC50 [1] [µM]	MIC [2] [µM]	IC50 [3] [µM]	Activity [4] [%]	inhibition [5] [%]	Activity [6]	Activity [7]	IC50 at 24 h [8] [µM]
CC(=O)N(CCC(c1ccc(Cl)c(Cl)c1)P(=O)(OCOC(=O)C(C)(C)C)OCOC(=O)C(C)(C)C)OCc1ccccc1 (stereo not drawn)	41.6	9.5 (≈ 6.28 µg/mL)						
CC(=O)N(CCC(c1ccc(Cl)c(Cl)c1)P(=O)(OCOC(=O)C(C)(C)C)OCOC(=O)C(C)(C)C)OCc1ccc(-c2ccccc2)cc1 (stereo not drawn)	8.78	17 (≈ 12.5 µg/mL)						
CC(=O)N(CCC(c1ccc(Cl)c(Cl)c1)P(=O)(OCOC(=O)C(C)(C)C)OCOC(=O)C(C)(C)C)OCc1ccc2ccccc2c1 (stereo not drawn)	14	8.8 (≈ 6.25 µg/mL)						
CC(=O)N(CCC(c1ccc(Cl)c(Cl)c1)P(=O)(OCOC(=O)C(C)(C)C)OCOC(=O)C(C)(C)C)OC(C)c1ccccc1 (stereo not drawn)	5.22	3.9 (≈ 2.63 µg/mL)						
CC(=O)N(CCC(c1ccc(Cl)c(Cl)c1)P(=O)(OCOC(=O)C(C)(C)C)OCOC(=O)C(C)(C)C)OC(C)c1ccc(C)cc1 (stereo not drawn)	31.9	18.2 (≈ 12.5 µg/mL)						
CC(=O)N(CCC(c1ccc(Cl)c(Cl)c1)P(=O)(OCOC(=O)C(C)(C)C)OCOC(=O)C(C)(C)C)OCc1ccc(Br)cc1 (stereo not drawn)	34.8	8.5 (≈ 6.29 µg/mL)						
CC(=O)N(CCC(c1ccc(Cl)c(Cl)c1)P(=O)(OCOC(=O)C(C)(C)C)OCOC(=O)C(C)(C)C)OC(C)c1ccc(Cl)cc1 (stereo not drawn)	30.1	13.3 (≈ 9.43 µg/mL)						
CC(=O)N(CCC(c1ccc(Cl)c(Cl)c1)P(=O)(OCOC(=O)C(C)(C)C)OCOC(=O)C(C)(C)C)OCc1ccc(-c2ccc(C(C)C)cc2)cc1 (stereo not drawn)	14.9	> 128						
CC(=O)N(CCC(c1ccc(Cl)c(Cl)c1)P(=O)(O)O)OCc1ccc(C(C)C)cc1 (stereo not drawn)	68.7	12.3 (≈ 5.83 µg/mL)	26.5	80.9	> 90			
CC(=O)N(CCC(c1ccc(Cl)c(Cl)c1)P(=O)(OCOC(=O)C(C)(C)C)OCOC(=O)C(C)(C)C)OCc1ccc(C(C)C)cc1 (stereo not drawn)	13.9	17.8 (≈ 12.5 µg/mL)						
CC(=O)N(CCC(c1ccc(Cl)c(Cl)c1)P(=O)(O)O)OC(C)c1ccc(C)cc1 (stereo not drawn)	3.53	> 101	1.21	30.7	> 90	Active	inactive	> 200
COc1ccc(C(C)ON(CCC(c2ccc(Cl)c(Cl)c2)P(=O)(OCOC(=O)C(C)(C)C)OCOC(=O)C(C)(C)C)C(C)=O)cc1 (stereo not drawn)	0.37	6.5 (≈ 4.58 µg/mL)				Active	inactive	> 140
CC(=O)N(O)CCC(c1ccc(Cl)c(Cl)c1)P(=O)(OCOC(=O)C(C)(C)C)OCOC(=O)C(C)(C)C (stereo not drawn)	13	8.1 (≈ 4.62 µg/mL)						
